Test results taken from article PMC6400527 (The Journal of General Physiology, 2019).
Like-named read-outs stand apart in the source and are kept apart here.

Assays:
[1] = tested on: gA^−(13) channels in DC18:1PC/n-decane bilayer; assay: gA single-channel electrophysiology, gA−; type: biochemical; settings: mean ± SE, n = 3–4
Outline: (§1)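 Bilayer of DC18:1PC in n-decane formed across a 1–1.5 mm Teflon hole. It was co-doped with AgA(15) (total a few pM) and gA−(13) (~10-fold higher). Test compound from DMSO stock was added to both sides at increasing concentrations. Patches were isolated with 20–40 µm punch electrodes in 1 M NaCl, 10 mM HEPES pH 7, 25 ± 1°C, ±200 mV. Signals were filtered at 5 kHz, sampled at 20 kHz, then filtered at 200–500 Hz. Events were detected by a transition-based algorithm. Lifetimes came from single-exponential fits of survivor histograms, normalized to no-drug lifetimes in the same experiment. n = 3–4.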

[2] = tested on: AgA(15) channels in DC18:1PC/n-decane bilayer; assay: gA single-channel electrophysiology, AgA; type: biochemical; settings: mean ± SE, n = 3–4
Outline: as §1

[3] = Bilayer elastic coefficient HB / property altered, from lifetimes of gA−; settings: for bilayer property primarily altered: single-channel electrophysiology; for decrease of HB (bilayer elastic coefficient): 100 µM, HB of unmodified bilayer ∼22 kBT/nm^2
[4] = ref Karson et al., 1993; Bolo et al., 2000; cited from earlier work
[5] = molecular target: [Ala^1]gA, 15-amino-acid analogue of gramicidin A; assay: single-channel electrophysiology
[6] = molecular target: [Ala^1]gA, 15-amino-acid analogue of gramicidin A; assay: single-channel electrophysiology; remark: listed apart in the source
[7] = molecular target: [Ala^1]gA, 15-amino-acid analogue of gramicidin A; assay: single-channel electrophysiology; remark: listed apart in the source
[8] = molecular target: [Ala^1]gA, 15-amino-acid analogue of gramicidin A; assay: single-channel electrophysiology; remark: listed apart in the source
[9] = molecular target: [Ala^1]gA, 15-amino-acid analogue of gramicidin A; assay: single-channel electrophysiology; remark: listed apart in the source
[10] = molecular target: [Ala^1]gA, 15-amino-acid analogue of gramicidin A; assay: single-channel electrophysiology; remark: listed apart in the source
[11] = molecular target: des-(D-Val-Gly)gA^−, chain-shortened enantiomer of gramicidin A; assay: single-channel electrophysiology
[12] = molecular target: des-(D-Val-Gly)gA^−, chain-shortened enantiomer of gramicidin A; assay: single-channel electrophysiology; remark: listed apart in the source
[13] = molecular target: des-(D-Val-Gly)gA^−, chain-shortened enantiomer of gramicidin A; assay: single-channel electrophysiology; remark: listed apart in the source
[14] = molecular target: des-(D-Val-Gly)gA^−, chain-shortened enantiomer of gramicidin A; assay: single-channel electrophysiology; remark: listed apart in the source
[15] = molecular target: des-(D-Val-Gly)gA^−, chain-shortened enantiomer of gramicidin A; assay: single-channel electrophysiology; remark: listed apart in the source
[16] = molecular target: des-(D-Val-Gly)gA^−, chain-shortened enantiomer of gramicidin A; assay: single-channel electrophysiology; remark: listed apart in the source

## CN(C)CCC=C1c2ccccc2CCc2ccccc21 [Amitriptyline]
[1]; 100 µM
  τAD,13/τcntrl,13 (normalized gA−(13) lifetime): 1.6 ± 0.1
[2]; 100 µM
  τAD,15/τcntrl,15 (normalized AgA(15) lifetime): 1.5 ± 0.1
[3]
  bilayer property primarily altered: intrinsic curvature

## CN(C)CCCC1(c2ccc(F)cc2)OCc2cc(C#N)ccc21 (centres unmarked) [Citalopram (R−), Citalopram]
[1]; 250 µM
  τAD,13/τcntrl,13 (normalized gA−(13) lifetime): 1.8 ± 0.1
[2]; 250 µM
  τAD,15/τcntrl,15 (normalized AgA(15) lifetime): 1.78 ± 0.04

## CN(C)CCCC1(c2ccc(F)cc2)OCc2cc(C#N)ccc21 (centres unmarked) [Citalopram (S+), Citalopram]
[1]; 250 µM
  τAD,13/τcntrl,13 (normalized gA−(13) lifetime): 2.0 ± 0.2
[2]; 250 µM
  τAD,15/τcntrl,15 (normalized AgA(15) lifetime): 1.9 ± 0.2

## CN(C)CCCC1(c2ccc(F)cc2)OCc2cc(C#N)ccc21 (centres unmarked) [Citalopram]
[3]
  bilayer property primarily altered: intrinsic curvature

## CNCCC(Oc1ccc(C(F)(F)F)cc1)c1ccccc1 (centres unmarked) [Fluoxetine (R−), Fluoxetine]
[1]; 100 µM
  τAD,13/τcntrl,13 (normalized gA−(13) lifetime): 3.1 ± 0.6
[2]; 100 µM
  τAD,15/τcntrl,15 (normalized AgA(15) lifetime): 2.3 ± 0.3
[3]
  decrease of HB (bilayer elastic coefficient): ~3.0 ± 0.3 kBT/nm^2

## CNCCC(Oc1ccc(C(F)(F)F)cc1)c1ccccc1 (centres unmarked) [Fluoxetine (S+), Fluoxetine]
[1]; 100 µM
  τAD,13/τcntrl,13 (normalized gA−(13) lifetime): 2.9 ± 0.4
[2]; 100 µM
  τAD,15/τcntrl,15 (normalized AgA(15) lifetime): 2.3 ± 0.3
[3]
  decrease of HB (bilayer elastic coefficient): ~2.3 ± 0.5 kBT/nm^2

## CNCCC(Oc1ccc(C(F)(F)F)cc1)c1ccccc1 (centres unmarked) [Fluoxetine]
[4]
  concentration in brain: up to 10 µM
[3]
  bilayer property primarily altered: bilayer elasticity

## CN(C)CCCN1c2ccccc2CCc2ccccc21 [Imipramine]
[1]; 100 µM
  τAD,13/τcntrl,13 (normalized gA−(13) lifetime): 1.5 ± 0.1
[2]; 100 µM
  τAD,15/τcntrl,15 (normalized AgA(15) lifetime): 1.4 ± 0.1
[3]
  decrease of HB (bilayer elastic coefficient): ~1.3 ± 0.9 kBT/nm^2
  bilayer property primarily altered: intrinsic curvature

## [Ala^1]gA, 15-amino-acid analogue of gramicidin A (peptide)
[5]
  normalised single-channel (dimer) lifetime τ (AD,15)/τ (cntrl,15): 1.78
[6]
  normalised single-channel (dimer) lifetime τ (AD,15)/τ (cntrl,15): 1.5
[7]
  normalised single-channel (dimer) lifetime τ (AD,15)/τ (cntrl,15): 2.3
[8]
  normalised single-channel (dimer) lifetime τ (AD,15)/τ (cntrl,15): 1.4
[9]
  normalised single-channel (dimer) lifetime τ (AD,15)/τ (cntrl,15): 2.3
[10]
  normalised single-channel (dimer) lifetime τ (AD,15)/τ (cntrl,15): 1.9

## des-(D-Val-Gly)gA^−, chain-shortened enantiomer of gramicidin A (peptide)
[11]
  normalised single-channel (dimer) lifetime τ (AD,13)/τ (cntrl,13): 1.8
[12]
  normalised single-channel (dimer) lifetime τ (AD,13)/τ (cntrl,13): 1.6
[13]
  normalised single-channel (dimer) lifetime τ (AD,13)/τ (cntrl,13): 2.9
[14]
  normalised single-channel (dimer) lifetime τ (AD,13)/τ (cntrl,13): 1.5
[15]
  normalised single-channel (dimer) lifetime τ (AD,13)/τ (cntrl,13): 3.1
[16]
  normalised single-channel (dimer) lifetime τ (AD,13)/τ (cntrl,13): 2
